Measurements: ChEMBL document CHEMBL1165980, “Synthesis and structure-activity relationship study of novel cytotoxic carbamate and N-acylheterocyclic bearing derivatives of betulin and betulinic acid” (Bioorg Med Chem, 2010)
Calls of active or inactive are those of the source. The calls are words filed in the database; no cut-off is given here.

How the values were obtained:
[1] = biological target: T1, DNA topoisomerase 1 (Homo sapiens) (UniProt P11387); experiment: Inhibition of DNA topoisomerase 1-mediated relaxation of supercoiled plasmid DNA at 100 uM after 3 hrs by gel electrophoresis
T1 sequence (whole entry): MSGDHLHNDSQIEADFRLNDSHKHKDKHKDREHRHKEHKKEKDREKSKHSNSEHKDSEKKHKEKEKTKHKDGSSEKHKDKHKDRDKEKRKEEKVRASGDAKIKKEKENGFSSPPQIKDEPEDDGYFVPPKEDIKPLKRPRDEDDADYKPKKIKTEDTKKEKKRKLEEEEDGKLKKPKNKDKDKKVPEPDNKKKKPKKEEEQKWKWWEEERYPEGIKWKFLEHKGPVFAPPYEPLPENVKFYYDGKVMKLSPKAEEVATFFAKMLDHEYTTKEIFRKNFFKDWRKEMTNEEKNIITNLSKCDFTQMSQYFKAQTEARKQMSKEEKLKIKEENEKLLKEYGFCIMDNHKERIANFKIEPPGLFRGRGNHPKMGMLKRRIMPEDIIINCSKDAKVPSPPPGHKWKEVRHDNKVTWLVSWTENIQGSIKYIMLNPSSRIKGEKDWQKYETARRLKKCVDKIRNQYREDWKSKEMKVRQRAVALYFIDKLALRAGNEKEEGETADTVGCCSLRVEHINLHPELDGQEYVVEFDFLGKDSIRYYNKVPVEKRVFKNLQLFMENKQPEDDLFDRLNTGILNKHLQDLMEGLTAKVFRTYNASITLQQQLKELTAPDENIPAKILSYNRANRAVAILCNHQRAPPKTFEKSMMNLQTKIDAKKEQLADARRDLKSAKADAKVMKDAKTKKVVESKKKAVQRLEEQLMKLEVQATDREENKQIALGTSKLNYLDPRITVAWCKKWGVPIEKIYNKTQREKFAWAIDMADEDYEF
How it was run: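 Topoisomerase I kit assay. Compound at 100 µM final with 0.5% DMSO. Started with 5 U topo I, run 30 min at 37 °C, stopped with 1% SDS. Products resolved on 1% agarose in TAE at 80 V for 3 h, ethidium-stained. Inhibition scored 0 to 3+.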

HepG2 = experiment: Cytotoxicity against human HepG2 cells after 72 hrs by MTT assay; assay type: functional, cell-based; conditions: HepG2, 72 h
How it was run: (§1)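 Exponentially growing cells seeded at 1–8 × 10³ cells/well and left 24 h. Medium then replaced with medium holding compound in DMSO (final DMSO <0.1%), ten serial threefold dilutions, or DMSO alone. Triplicate wells, 72 h exposure. MTT added, 1 h at 37 °C, formazan dissolved in DMSO, A550 read. IC50 by non-linear regression; mean ± SD of at least three experiments.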

PC-3 [2] = experiment: Cytotoxicity against human PC3 cells after 72 hrs by MTT assay; assay type: functional, cell-based; conditions: PC-3, 72 h; how it was run: as §1
HeLa = experiment: Cytotoxicity against human HeLa cells after 72 hrs by MTT assay; assay type: functional, cell-based; how it was run: as §1
Jurkat = experiment: Cytotoxicity against human Jurkat cells after 72 hrs by XTT assay; assay type: functional, cell-based
How it was run: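 Exponentially growing Jurkat cells (RPMI 1640, 10% heat-inactivated FBS, 1% P/S, 2 mM glutamine) seeded at 5.5 × 10³ cells/well. Exposed to ten serial threefold dilutions of compound or DMSO vehicle in medium, triplicate wells, 72 h. XTT labeling mixture then added for 4 h at 37 °C, A450 read. IC50 by non-linear regression; mean ± SD of at least three experiments.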

BJ [3] = experiment: Cytotoxicity against human BJ cells after 72 hrs by MTT assay; assay type: cell-based; how it was run: as §1
HT-29 = experiment: Cytotoxicity against human HT-29 cells after 72 hrs by MTT assay; assay type: functional, cell-based; conditions: HT-29, 72 h; how it was run: as §1
BJ [4] = experiment: Selectivity ratio of IC50 for human BJ cells to IC50 for human PC3 cells
PC-3 [5] = experiment: Ratio of betulinic acid IC50 to compound IC50 for human PC3 cells; assay type: functional
[6] = in the assay text read “after 30 mins” for “after 3 hrs”

C=C(COC)[C@@H]1CC[C@]2(COC(=O)n3cncn3)CC[C@]3(C)[C@H](CC[C@@H]4[C@@]5(C)CC[C@H](O)C(C)(C)[C@@H]5CC[C@]43C)[C@@H]12
inhibition [1]: Active
IC50 (HepG2): 9.1 µM
IC50 (PC-3 [2]): 2.6 µM
IC50 (HeLa): 24.3 µM
IC50 (Jurkat): 9.5 µM
IC50 (BJ [3]): 46.6 µM
IC50 (HT-29): 5.8 µM
Ratio IC50 (BJ [4]): 15

C=C(COC)[C@@H]1CC[C@]2(COC(=O)n3cncn3)CC[C@]3(C)[C@H](CC[C@@H]4[C@@]5(C)CC[C@H](OC(=O)n6cncn6)C(C)(C)[C@@H]5CC[C@]43C)[C@@H]12
inhibition [1]: inactive
IC50 (PC-3 [2]): 6.4 µM
IC50 (HT-29): 12.3 µM

C=C(C)[C@@H]1CC[C@]2(C(=O)n3ccnc3C)CC[C@]3(C)[C@H](CC[C@@H]4[C@@]5(C)C=CC(=O)C(C)(C)[C@@H]5CC[C@]43C)[C@@H]12
inhibition [1, 6]: inactive
IC50 (HepG2): 6.8 µM
IC50 (HeLa): 10.6 µM
IC50 (Jurkat): 12.5 µM
IC50 (HT-29): 9 µM

C=C(C)[C@@H]1CC[C@]2(COC(C)=O)CC[C@]3(C)[C@H](CC[C@@H]4[C@@]5(C)CC[C@H](OC(=O)n6cncn6)C(C)(C)[C@@H]5CC[C@]43C)[C@@H]12
IC50 (PC-3 [2]): > 30 µM
IC50 (HT-29): > 30 µM

C=C(C)[C@@H]1CC[C@]2(C(=O)O)CC[C@]3(C)[C@H](CC[C@@H]4[C@@]5(C)CC[C@H](OC(=O)n6ccnc6C)C(C)(C)[C@@H]5CC[C@]43C)[C@@H]12
inhibition [1]: Active
IC50 (HepG2): 7.3 µM
IC50 (HeLa): 7.5 µM
IC50 (Jurkat): 6.1 µM
IC50 (BJ [3]): 41.3 µM
IC50 (HT-29): 5.7 µM

C=C(C)[C@@H]1CC[C@]2(CO)CC[C@]3(C)[C@H](CC[C@@H]4[C@@]5(C)CC[C@H](OC(=O)n6cncn6)C(C)(C)[C@@H]5CC[C@]43C)[C@@H]12
inhibition [1, 6]: Active
IC50 (HepG2): 7.3 µM
IC50 (PC-3 [2]): 2.1 µM
IC50 (HeLa): 6.9 µM
IC50 (Jurkat): 12.2 µM
IC50 (BJ [3]): 39.4 µM
IC50 (HT-29): 4.9 µM
Ratio IC50 (BJ [4]): 15

C=C(C)[C@@H]1CC[C@]2(COC(C)=O)CC[C@]3(C)[C@H](CC[C@@H]4[C@@]5(C)CC[C@H](OC(=O)n6ccnc6C)C(C)(C)[C@@H]5CC[C@]43C)[C@@H]12
IC50 (HepG2): > 30 µM
IC50 (HeLa): > 30 µM
IC50 (Jurkat): > 30 µM
IC50 (HT-29): > 30 µM

C=C(C)[C@@H]1CC[C@]2(C(=O)O)CC[C@]3(C)[C@H](CC[C@@H]4[C@@]5(C)CC[C@H](O)C(C)(C)[C@@H]5CC[C@]43C)[C@@H]12 [BETULINIC ACID]
IC50 (HepG2): 36.4 µM
IC50 (PC-3 [2]): 21.5 µM
IC50 (HeLa): 26 µM
IC50 (Jurkat): 26.9 µM
IC50 (HT-29): 12.8 µM

C=C(C)[C@@H]1CC[C@]2(COC(=O)n3ccnc3C)CC[C@]3(C)[C@H](CC[C@@H]4[C@@]5(C)CC[C@H](OC(=O)n6ccnc6C)C(C)(C)[C@@H]5CC[C@]43C)[C@@H]12
inhibition [1, 6]: inactive
IC50 (HepG2): > 30 µM
IC50 (HeLa): > 30 µM
IC50 (Jurkat): > 30 µM
IC50 (HT-29): > 30 µM

C=C(C)[C@@H]1CC[C@]2(C(=O)n3cncn3)CC[C@]3(C)[C@H](CC[C@@H]4[C@@]5(C)C=C(O)C(=O)C(C)(C)[C@@H]5CC[C@]43C)[C@@H]12
inhibition [1, 6]: Active
IC50 (HepG2): 7.4 µM
IC50 (PC-3 [2]): 1.8 µM
IC50 (HeLa): 5.4 µM
IC50 (Jurkat): 10.5 µM
Ratio IC50 (PC-3 [5]): 12
IC50 (BJ [3]): 27.9 µM
IC50 (HT-29): 3.3 µM
Ratio IC50 (BJ [4]): 15

Cc1nccn1C(=O)OC[C@]12CC[C@@H]([C@@H](C)C=O)C1[C@H]1CC[C@@H]3[C@@]4(C)CC[C@H](O)C(C)(C)[C@@H]4CC[C@@]3(C)[C@]1(C)CC2 (stereo partly drawn)
inhibition [1, 6]: Active
IC50 (HepG2): 14.3 µM
IC50 (HeLa): 16.6 µM
IC50 (Jurkat): 21.3 µM
IC50 (HT-29): 15.8 µM

C=C(C)[C@@H]1CC[C@]2(COC(=O)n3ccnc3C)CC[C@]3(C)[C@H](CC[C@@H]4[C@@]5(C)CC[C@H](O)C(C)(C)[C@@H]5CC[C@]43C)[C@@H]12
inhibition [1, 6]: inactive
IC50 (HepG2): 36.4 µM
IC50 (HeLa): 11 µM
IC50 (Jurkat): 15.8 µM
IC50 (HT-29): 16.2 µM

C=C(C)[C@@H]1CC[C@]2(C(=O)O)CC[C@]3(C)[C@H](CC[C@@H]4[C@@]5(C)C=C(OC(=O)n6ccnc6C)C(=O)C(C)(C)[C@@H]5CC[C@]43C)[C@@H]12
inhibition [1, 6]: Active
IC50 (HepG2): 4.7 µM
IC50 (HeLa): 6.4 µM
IC50 (Jurkat): 9.4 µM
IC50 (BJ [3]): 37.2 µM
IC50 (HT-29): 5.9 µM

C=C(C)[C@@H]1CC[C@]2(COC(=O)n3ccnc3C)CC[C@]3(C)[C@H](CC[C@@H]4[C@@]5(C)CC[C@H](OC(C)=O)C(C)(C)[C@@H]5CC[C@]43C)[C@@H]12
IC50 (HepG2): > 30 µM
IC50 (HeLa): > 30 µM
IC50 (Jurkat): > 30 µM
IC50 (HT-29): > 30 µM

C=C(C)[C@@H]1CC[C@]2(COC(=O)n3cncn3)CC[C@]3(C)[C@H](CC[C@@H]4[C@@]5(C)CC[C@H](OC(=O)n6cncn6)C(C)(C)[C@@H]5CC[C@]43C)[C@@H]12
inhibition [1]: inactive
IC50 (PC-3 [2]): 7.9 µM
IC50 (HT-29): 17.5 µM

C=C(C)[C@@H]1CC[C@]2(C(=O)n3cncn3)CC[C@]3(C)[C@H](CC[C@@H]4[C@@]5(C)CC[C@H](OC(=O)n6cncn6)C(C)(C)[C@@H]5CC[C@]43C)[C@@H]12
inhibition [1]: Active
IC50 (HepG2): 6.8 µM
IC50 (PC-3 [2]): 1.1 µM
IC50 (HeLa): 4.1 µM
IC50 (Jurkat): 11.6 µM
Ratio IC50 (PC-3 [5]): 19
IC50 (BJ [3]): 19.4 µM
IC50 (HT-29): 1.9 µM
Ratio IC50 (BJ [4]): 15

C=C(C)[C@@H]1CC[C@]2(C(=O)n3ccnc3C)CC[C@]3(C)[C@H](CC[C@@H]4[C@@]5(C)CCC(=O)C(C)(C)[C@@H]5CC[C@]43C)[C@@H]12
inhibition [1]: inactive
IC50 (HepG2): 5.5 µM
IC50 (HeLa): 4.2 µM
IC50 (Jurkat): 5.3 µM
IC50 (BJ [3]): 48.4 µM
IC50 (HT-29): 4.7 µM

C=C(COC)[C@@H]1CC[C@]2(COC(=O)n3ccnc3C)CC[C@]3(C)[C@H](CC[C@@H]4[C@@]5(C)CC[C@H](OC(=O)n6ccnc6C)C(C)(C)[C@@H]5CC[C@]43C)[C@@H]12
inhibition [1, 6]: inactive
IC50 (HepG2): 28.2 µM
IC50 (HeLa): 13.4 µM
IC50 (Jurkat): > 30 µM
IC50 (HT-29): > 30 µM

C=C(COC)[C@@H]1CC[C@]2(COC(=O)n3ccnc3C)CC[C@]3(C)[C@H](CC[C@@H]4[C@@]5(C)CC[C@H](O)C(C)(C)[C@@H]5CC[C@]43C)[C@@H]12
inhibition [1, 6]: inactive
IC50 (HepG2): 14.4 µM
IC50 (HeLa): 8.9 µM
IC50 (Jurkat): 24.8 µM
IC50 (HT-29): 10.4 µM

C=C(C)[C@@H]1CC[C@]2(COC(=O)n3cncn3)CC[C@]3(C)[C@H](CC[C@@H]4[C@@]5(C)CC[C@H](O)C(C)(C)[C@@H]5CC[C@]43C)[C@@H]12
inhibition [1]: inactive
IC50 (PC-3 [2]): 4.7 µM
IC50 (HT-29): 7.6 µM

C=C(C)[C@@H]1CC[C@]2(COC(=O)n3cncn3)CC[C@]3(C)[C@H](CC[C@@H]4[C@@]5(C)CC[C@H](OC(C)=O)C(C)(C)[C@@H]5CC[C@]43C)[C@@H]12
IC50 (PC-3 [2]): > 30 µM
IC50 (HT-29): > 30 µM
